Assay [1] relates to NCI-H1299. Kind of assay: Induction of ROS generation in human NCI-H1299 cells at 100 uM after 5 hrs by DCF-DA staining-based assay. It counts as functional. The essentials: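 Single-point screen at 100 µM in duplicate, 5 h incubation in H1299 cells. ROS detected by DCF-DA fluorescence, reported as fold over non-treated control (Fi/Fo).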
In assay [2] the target is T1, AMP-activated protein kinase, AMPK (Homo sapiens) (UniProt P54646+O43741+P54619+Q9UGJ0+Q9Y478+Q13131+Q9UGI9). Briefly: Activation of AMPK in HEK293 cells assessed as p53 stabilization at 0.03 to 0.1 mM after 16 hrs by Western blotting method. Type of assay: cell-based. In general terms: In western blotting, separated proteins are transferred to a membrane and probed.

In assay [3] the target is Endoplasmic reticulum chaperone BiP (Homo sapiens) (UniProt P11021). Kind of assay: Induction of glucose-regulated protein 78 in HEK293 cells at 200 uM after 6 hrs by Western blotting method. Type of assay: cell-based. In outline:
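GRP78 (BiP) induction, an ER stress marker, assessed by Western blot of HEK293 lysates after treatment at 200 µM.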

In assay [4] the test system is NCI-H1299. Briefly: Induction of ROS generation in human NCI-H1299 cells at <= 50 uM after 5 hrs by DCF-DA staining-based assay. It counts as functional. In outline:
(§1)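 H1299 cells incubated 5 h with increasing compound concentrations (0–100 µM). ROS read with the cell-permeable probe DCF-DA. Fluorescence of treated cells (Fi) ratioed to non-treated control (Fo).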

Assay [5] concerns the target T1, AMP-activated protein kinase, AMPK (Homo sapiens). Briefly: Activation of AMPK in HEK293 cells assessed as AMPK phosphorylation after 16 hrs by Western blotting method. It counts as cell-based. The essentials: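 HEK293 cells treated with increasing concentrations of compound for 16 h; cell lysates analysed by Western blot with antibodies to phosphorylated AMPK (also p53).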

Assay [6] deals with NCI-H1299. Briefly: Cytotoxicity against human NCI-H1299 cells assessed as reduction in cell viability after 48 hrs by MTT assay. Type of assay: functional, cell-based. The conditions noted are these: for IC50: NCI-H1299, 48 h. The essentials:
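H1299 non-small cell lung carcinoma cells incubated with compound for 48 h. Viability by MTT relative to non-treated control (Vi/Vo). IC50 taken from dose–response.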
In general terms: Formazan colour is commonly taken as a measure of viable cells.

Assay [7] concerns NCI-H1299. Kind of assay: Cytotoxicity against human NCI-H1299 cells assessed as viability at 500 uM after 48 hrs by MTT assay. It counts as functional. The conditions noted are these: NCI-H1299, 48 h, read-out: Activity. The essentials:
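H1299 non-small cell lung carcinoma cells incubated with compound for 48 h; viability read by MTT assay and expressed as treated (Vi) relative to non-treated control (Vo).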

For assay [8], the system named is NCI-H1299. Kind of assay: Induction of ROS generation in human NCI-H1299 cells at […] after 5 hrs by DCF-DA staining-based assay.
Assay [9] relates to NCI-H1299. Briefly: Induction of ROS generation in human NCI-H1299 cells after 5 hrs by DCF-DA staining-based assay. It counts as functional, cell-based. The essentials: as §1
For assay [10], the system named is NCI-H1299. Briefly: Induction of ROS generation in human NCI-H1299 cells at <= 100 uM after 5 hrs by DCF-DA staining-based assay. It counts as functional.
For assay [11], the system named is NCI-H1299. Kind of assay: Cytotoxicity against human NCI-H1299 cells assessed as reduction in cell viability at 100 uM after 48 hrs by MTT assay. It counts as functional, cell-based. In outline: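 H1299 cells treated at 100 µM for 48 h in duplicate. MTT viability expressed as treated versus non-treated control (Vi/Vo).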

The structures appear in SMILES notation. Activity calls are given as the source filed them. The rule behind the calls is not given here.

Chain of Endoplasmic reticulum chaperone BiP (Homo sapiens) (P11021 whole entry): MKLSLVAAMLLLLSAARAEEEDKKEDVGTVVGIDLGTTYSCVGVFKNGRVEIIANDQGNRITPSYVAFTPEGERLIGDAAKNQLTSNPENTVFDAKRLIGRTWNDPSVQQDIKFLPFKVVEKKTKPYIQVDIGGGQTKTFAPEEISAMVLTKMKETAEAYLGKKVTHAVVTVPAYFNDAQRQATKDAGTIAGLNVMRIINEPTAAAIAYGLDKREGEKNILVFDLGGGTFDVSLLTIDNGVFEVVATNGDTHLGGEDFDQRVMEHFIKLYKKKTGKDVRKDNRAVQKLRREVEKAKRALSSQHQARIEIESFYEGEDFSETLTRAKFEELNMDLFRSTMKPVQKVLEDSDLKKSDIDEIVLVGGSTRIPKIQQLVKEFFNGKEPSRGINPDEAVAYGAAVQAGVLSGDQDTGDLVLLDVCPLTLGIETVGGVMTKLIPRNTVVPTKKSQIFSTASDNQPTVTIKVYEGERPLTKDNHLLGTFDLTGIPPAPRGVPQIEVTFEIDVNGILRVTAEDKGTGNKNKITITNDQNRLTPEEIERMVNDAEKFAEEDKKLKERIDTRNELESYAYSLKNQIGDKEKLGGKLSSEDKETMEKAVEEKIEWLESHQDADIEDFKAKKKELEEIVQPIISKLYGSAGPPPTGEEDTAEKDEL

Take `OC[C@H]1OC(Nc2cccc3ccccc23)[C@H](O)[C@@H](O)[C@H]1O` (stereo partly specified): the “fold change (FC)” value in the assay on NCI-H1299 [1] was “>=2”.
Take `CC(=O)O[C@@H]1[C@@H](OC(C)=O)[C@H](OC(C)=O)CO[C@H]1Nc1cccc2ccccc12`: the result in [2] and in assay [3] was Active. In addition, the “fold change (FC)” value with NCI-H1299 [4] is given as 1.5. Besides, the Activity entry in assay [5] was “Dose-dependent effect”. In addition, the IC50 – broadly, the concentration needed to halve the response being measured – in the assay on NCI-H1299 [6] turned out to be 30 µM.
On to `CC(=O)N[C@H]1C(Nc2ccc3nccnc3c2)O[C@H](CO)[C@@H](O)[C@@H]1O` (stereo partly specified), for which, in the assay on NCI-H1299 [1], the “fold change (FC)” value is “>=2”.
As for `OC[C@H]1OC(O)C[C@@H](O)[C@@H]1O` (stereo partly specified), the viability at 500 µM in the assay on NCI-H1299 [7] came out at 80%. The “fold change (FC)” value with NCI-H1299 [8] was found to be 1.5. Besides, the Activity result in assay [5] was “Dose-dependent effect”.
For the compound `O[C@H]1[C@H](O)[C@@H](Nc2cccc3ccccc23)OC[C@H]1O`, the Activity result with NCI-H1299 [9] is “Dose-dependent effect”. Moreover, the entries for the “fold change (FC)” value in the assay on NCI-H1299 [10] and in the assay with NCI-H1299 [1] were 2 and “>=2”, respectively. In the assay on NCI-H1299 [11], the outcome was Active. The concentration for half-maximal inhibition (IC50) in the assay with NCI-H1299 [6] is 75 µM.
Turning to `O[C@@H]1[C@@H](O)[C@H](Nc2cccc3ccccc23)OC[C@H]1O`, the Activity result in the assay with NCI-H1299 [9] is “Dose-dependent effect”. In addition, the “fold change (FC)” value in the assay with NCI-H1299 [10] was 2; with NCI-H1299 [1], “>=2”. Moreover, the result (in the assay with NCI-H1299 [11]; in assay [3]) was Active. Also, the IC50 in the assay on NCI-H1299 [6] was determined as 75 µM.
For the compound `O[C@H]1[C@H](O)[C@H](Nc2ccccc2)OC[C@H]1O`, the outcome in the assay with NCI-H1299 [11] was Active. In addition, the result in the assay on NCI-H1299 [1] was inactive.
As to `O=C[C@H](O)[C@@H](O)[C@H](O)CO`, in the assay with NCI-H1299 [6], the outcome was inactive.
`C[C@@H]1OC(Nc2cccc3ccccc23)[C@H](O)[C@H](O)[C@H]1O` (stereo partly specified): the “fold change (FC)” value in the assay on NCI-H1299 [1] is given as “>=2”.
`O=c1oc2ccccc2cc1N[C@@H]1OC[C@H](O)[C@H](O)[C@H]1O`: the “fold change (FC)” value in the assay on NCI-H1299 [1] was “>=2”.
For `OO` [HYDROGEN PEROXIDE], the IC50 in the assay on NCI-H1299 [6] is 60 µM.
For `O[C@H]1[C@H](O)[C@@H](Nc2ccccc2)OC[C@H]1O`, in the assay on NCI-H1299 [11], the outcome was Active. The outcome in the assay with NCI-H1299 [1] was inactive.
For `CC(=O)OC1OC[C@@H](OC(C)=O)[C@H](OC(C)=O)[C@H]1OC(C)=O` (stereo partly specified), the result in the assay on NCI-H1299 [6] was inactive.
With `O[C@@H]1[C@@H](O)[C@@H](O)CO[C@H]1Nc1ccccc1`, the outcome with NCI-H1299 [11] was Active.

Values taken from ChEMBL document CHEMBL3763011, “Carbohydrate-based inducers of cellular stress for targeting cancer cells” (Bioorg Med Chem Lett, 2016).
